In ChEMBL document CHEMBL1122431, “Carbocyclic analogues of 5-substituted uracil nucleosides: synthesis and antiviral activity” (1983):
Converted amounts (≈) assume the structure as drawn.

Legend:
Format in all cases: functional
[1] = tested on: Human alphaherpesvirus 1; test: Antiviral activity against herpes simplex virus(1) strain 377.
How it was run: (§1)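 Inhibition of virus-induced cytopathogenic effect (CPE) in primary rabbit kidney cell cultures challenged with HSV-1 strain 377 or HSV-2 strain MS. HSV-2 testing followed the same procedure. Activity was scored as a virus rating (VR).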

[2] = tested on: Human alphaherpesvirus 1; test: Minimum inhibitory concentration (MIC50) in Herpes simplex virus type-1 (HSV-1) using 377 strain. Experiment 2
How it was run: (§2)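 Inhibition of virus-induced CPE in primary rabbit kidney cell cultures infected with HSV-1 strain 377 or HSV-2 strain MS. Potency was taken as the minimum inhibitory concentration (MIC50), in μg/mL, alongside the virus rating.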

[3] = tested on: Human alphaherpesvirus 2; test: Minimum inhibitory concentration (MIC50) in Herpes simplex virus type-2 (HSV-2) using MS strain. Experiment 2; how it was run: as §2
[4] = tested on: Human alphaherpesvirus 1; test: Antiviral activity against herpes simplex virus(1) strain 377, expressed as virus rating. Experiment 2; how it was run: as §1
[5] = tested on: Human alphaherpesvirus 1; test: Antiviral activity against herpes simplex virus(1) strain 377, expressed as virus rating. Experiment 3; how it was run: as §1
[6] = tested on: Human alphaherpesvirus 2; test: Antiviral activity against herpes simplex virus(2) strain MS expressed as virus rating. Experiment 1; how it was run: as §1
[7] = tested on: Human alphaherpesvirus 2; test: Antiviral activity against herpes simplex virus(2) strain MS expressed as virus rating. Experiment 2; how it was run: as §1
[8] = tested on: Human alphaherpesvirus 1; test: Antiviral activity against herpes simplex virus(1) strain 377, expressed as virus rating. Experiment 1; how it was run: as §1
[9] = tested on: Human alphaherpesvirus 1; test: Minimum inhibitory concentration (MIC50) in Herpes simplex virus type-1 (HSV-1) using 377 strain. Experiment 3; how it was run: as §2
[10] = tested on: Human alphaherpesvirus 2; test: Minimum inhibitory concentration (MIC50) in Herpes simplex virus type-2 (HSV-2) using MS strain. Experiment 1; how it was run: as §2
[11] = tested on: Human alphaherpesvirus 1; test: Minimum inhibitory concentration (MIC50) in Herpes simplex virus type-1 (HSV-1) using 377 strain. Experiment 4; how it was run: as §2
[12] = tested on: Human alphaherpesvirus 1; test: Antiviral activity against herpes simplex virus(1) strain 377, expressed as virus rating. Experiment 4; how it was run: as §1
[13] = tested on: Human alphaherpesvirus 1; test: Minimum inhibitory concentration (MIC50) in Herpes simplex virus type-1 (HSV-1) using 377 strain. Experiment 1; how it was run: as §2
[14] = tested on: Human alphaherpesvirus 1; test: Minimum inhibitory concentration (MIC50) in Herpes simplex virus type-1 (HSV-1) using 377 strain.; how it was run: as §2
[15] = tested on: Human alphaherpesvirus 2; test: Minimum inhibitory concentration (MIC50) in Herpes simplex virus type-2 (HSV-2) using MS strain.; how it was run: as §2
[16] = tested on: Human alphaherpesvirus 2; test: Antiviral activity against herpes simplex virus(2) strain MS expressed as virus rating; how it was run: as §1
[17] = tested on: Human alphaherpesvirus 2; test: Minimum inhibitory concentration (MIC50) in Herpes simplex virus type-2(HSV-2) using MS strain.; how it was run: as §2
[18] = tested on: Human alphaherpesvirus 1; test: Minimum inhibitory concentration (MIC50) in Herpes simplex virus type-1(HSV-1) using 377 strain.; how it was run: as §2
[19] = tested on: Human alphaherpesvirus 1; test: Antiviral activity against herpes simplex virus(1) strain 377, expressed as virus rating; how it was run: as §1
[20] = tested on: Human alphaherpesvirus 1; test: Minimum inhibitory concentration (MIC50) in Herpes simplex virus type-1 (HSV-1) using 377 strain at 0.9 virus rating. Experiment 2; how it was run: as §2
[21] = tested on: Human alphaherpesvirus 1; test: Minimum inhibitory concentration (MIC50) in Herpes simplex virus type-1 (HSV-1) using 377 strain. Experiment 2.; how it was run: as §2
[22] = tested on: Human alphaherpesvirus 2; test: Antiviral activity against herpes simplex virus(2) strain MS expressed as virus rating.; how it was run: as §1

In the case of `O=c1[nH]c(=O)n(C2CC(CO)C(O)C2O)cc1F` (stereo not given), the Virus rating [1] is reported as 0.
`O=c1[nH]c(=O)n([C@@H]2C[C@H](CO)[C@@H](O)C2)cc1I` was tested, and the MIC50 [2] was 0.3 µg/mL (≈ 0.852 µM), the MIC50 [3] was 20 µg/mL (≈ 56.8 µM) and the Virus rating [4] was 7.1. It also gave a Virus rating [5] of 7.9, a Virus rating [6] of 2.9 and a Virus rating [7] of 3.4. For the same compound, the Virus rating [8] was 6.5, the MIC50 [9] was 0.1 µg/mL (≈ 0.284 µM) and the MIC50 [10] was 32 µg/mL (≈ 90.9 µM). It also gave an MIC50 [11] of 0.4 µg/mL (≈ 1.14 µM), a Virus rating [12] of 7.4 and an MIC50 [13] of 0.4 µg/mL (≈ 1.14 µM).
Work on `Cc1cn([C@@H]2C[C@H](CO)[C@@H](O)C2)c(=O)[nH]c1=O` yielded an MIC50 [14] of 0.8 µg/mL (≈ 3.33 µM), a Virus rating [1] of 5.4 and an MIC50 [15] of 7 µg/mL (≈ 29.1 µM). It also gave a Virus rating [16] of 3.2.
Work on `Cc1cn(C2CC(CO)C(O)C2O)c(=O)[nH]c1=O` (stereo not given) yielded a Virus rating [1] of 0.
Compound `CNc1cn(C2CC(CO)C(O)C2O)c(=O)[nH]c1=O` (stereo not given) has a Virus rating [1] of 0.
`O=c1ccn(C2CC(CO)C(O)C2O)c(=O)[nH]1` (stereo not given) was tested, and the Virus rating [1] was 0.
`O=c1[nH]c(=O)n(C2CC(O)C(CO)C2)cc1Br` (stereo not given) showed an MIC50 [17] of 32 µg/mL (≈ 105 µM), a Virus rating [1] of 6.2 and a Virus rating [16] of 1.5. It also gave an MIC50 [18] of 0.3 µg/mL (≈ 0.983 µM).
Compound `O=c1[nH]c(=O)n(C2CC(CO)C(O)C2O)cc1CO` (stereo not given) has a Virus rating [19] of 0.3 and a Virus rating [16] of 0.
In the case of `O=c1[nH]c(=O)n(C2CC(CO)CC2O)cc1I` (stereo not given), the Virus rating [1] is reported as 0.
With `Cc1cn(C2CC(CO)CC2O)c(=O)[nH]c1=O` (stereo not given) the Virus rating [1] was 0.4.
`O=c1ccn(C2CC(CO)CC2O)c(=O)[nH]1` (stereo not given) showed a Virus rating [1] of 0.
For `Nc1cn(C2CC(CO)C(O)C2O)c(=O)[nH]c1=O` (stereo not given), the Virus rating [1] was 0.
With `O=c1[nH]c(=O)n(C2CC(CO)C(O)C2O)cc1I` (stereo not given) the Virus rating [1] was 0.
Compound `Nc1cn(C2CC(CO)CC2O)c(=O)[nH]c1=O` (stereo not given) has a Virus rating [1] of 0.
`CNc1cn(C2CC(CO)CC2O)c(=O)[nH]c1=O` (stereo not given) gave a Virus rating [1] of 0.
`CC(=O)OCC1CC(n2cc(Br)c(=O)[nH]c2=O)CC1OC(C)=O` (stereo not given) was tested, and the Virus rating [4] was 0.9, the Virus rating [8] was 1.3 and the MIC50 [20] was 100 µg/mL (≈ 257 µM). It also gave an MIC50 [13] of 92 µg/mL (≈ 236 µM).
With `O=c1[nH]c(=O)n(C2CC(CO)CC2O)cc1Br` (stereo not given) the Virus rating [1] was 0.
Compound `CC(=O)OCC1CC(n2cc(I)c(=O)[nH]c2=O)CC1OC(C)=O` (stereo not given) has a Virus rating [4] of 1.6, a Virus rating [8] of 2.4 and an MIC50 [21] of 25 µg/mL (≈ 57.3 µM). The MIC50 [13] was 10 µg/mL (≈ 22.9 µM).
For `CCCCNc1cn(C2CC(O)C(CO)C2)c(=O)[nH]c1=O` (stereo not given), the Virus rating [22] was 0.7, the MIC50 [14] was 290 µg/mL (≈ 975 µM) and the Virus rating [1] was 2. It also gave an MIC50 [15] of 1000 µg/mL (≈ 3360 µM).
`Nc1cn(C2CC(O)C(CO)C2)c(=O)[nH]c1=O` (stereo not given) showed a Virus rating [19] of 0.1.
With `CNc1cn(C2CC(O)C(CO)C2)c(=O)[nH]c1=O` (stereo not given) the MIC50 [2] was 15 µg/mL (≈ 58.8 µM), the Virus rating [22] was 1.2 and the Virus rating [4] was 3.9. It also gave a Virus rating [5] of 4.5, a Virus rating [8] of 4.2 and an MIC50 [9] of 25 µg/mL (≈ 97.9 µM). It also gave an MIC50 [15] of 229 µg/mL (≈ 897 µM) and an MIC50 [13] of 10 µg/mL (≈ 39.2 µM).
In the case of `O=c1ccn(C2CC(O)C(CO)C2)c(=O)[nH]1` (stereo not given), the Virus rating [19] is reported as 0.
With `CC(=O)OCC1CC(OC(C)=O)C(n2cc(Br)c(=O)[nH]c2=O)C1` (stereo not given) the Virus rating [19] was 0.
With `O=c1[nH]c(=O)n(C2CC(CO)C(O)C2O)cc1Br` (stereo not given) the Virus rating [1] was 0.
Compound `CN(C)c1cn(C2CC(O)C(CO)C2)c(=O)[nH]c1=O` (stereo not given) has a Virus rating [1] of 0.
Work on `O=c1[nH]c(=O)n(C2CC(CO)CC2O)cc1F` (stereo not given) yielded a Virus rating [1] of 0.
For `O=c1[nH]c(=O)n([C@H]2C[C@H](O)[C@@H](CO)O2)cc1F` [FLOXURIDINE], the Virus rating [1] was 0 and the Virus rating [16] was 0.
`O=c1[nH]c(=O)n([C@H]2C[C@H](O)[C@@H](CO)O2)cc1I` [IDOXURIDINE] showed a Virus rating [19] of 7.4, an MIC50 [14] of 0.3 µg/mL (≈ 0.847 µM) and an MIC50 [15] of 1 µg/mL (≈ 2.82 µM). For the same compound, the Virus rating [16] was 5.
With `Nc1ncnc2c1ncn2[C@@H]1O[C@H](CO)[C@@H](O)[C@@H]1O` [VIDARABINE] the Virus rating [19] was 2.7, the MIC50 [14] was 9.8 µg/mL (≈ 36.7 µM) and the MIC50 [15] was 20.1 µg/mL (≈ 75.2 µM). The Virus rating [16] was 2.3.
